What is called IC50 is the point on the concentration scale where inhibition reaches its midpoint. A low value points to greater potency.

Experiment [1] has as its target Growth factor receptor-bound protein 2 (Homo sapiens, UniProt P62993). Description: Inhibition against Growth factor receptor bound protein 2 binding using ELISA technique. In short, it runs like this:
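Competition ELISA: biotinylated SHC-derived Grb2 SH2-binding phosphopeptide bound at 20 ng/mL to plates overnight, then blocked with 5% BSA in TBS. Recombinant Grb2 SH2-GST fusion was preincubated with serial inhibitor dilutions, then added. After washing with 0.1% BSA/TBS, bound protein was detected with anti-GST and alkaline phosphatase-conjugated secondary, using p-nitrophenyl phosphate colorimetry. Each compound had at least three determinations, with a positive control.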

The subject of a further experiment is MDA-MB-453. The experiment is described as follows: (§1) Growth inhibition against MDA-453 breast cancer cells. In kind it is functional, cell-based. Particulars: Homo sapiens. In outline:
(§2)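 MDA-453 cells seeded at 500 per well and kept in IMEM with 10% fetal bovine serum at 37 °C under 5% CO₂. Inhibitor dilutions were added, with fresh drug solution each day for 5 days. Growth was read by MTT (0.5 mg/mL, 4 h), then medium removed and dissolved cells read at 570 nm. Results are expressed as percent of no-drug control.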

A short description of experiment [2]: as §1. Format: functional, cell-based. Particulars: Homo sapiens, Cancer cell lines. In outline:
as §2

Growth factor receptor-bound protein 2, sequence (P62993 whole entry, the tested form may be a part): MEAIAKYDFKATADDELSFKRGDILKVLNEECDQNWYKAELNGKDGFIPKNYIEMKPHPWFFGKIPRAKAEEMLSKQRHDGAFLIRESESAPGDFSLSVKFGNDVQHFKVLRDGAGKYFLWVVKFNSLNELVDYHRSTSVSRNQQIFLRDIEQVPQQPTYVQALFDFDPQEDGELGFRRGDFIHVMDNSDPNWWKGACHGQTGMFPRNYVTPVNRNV

Take `CC1(C)NC(=O)[C@@H](CC(=O)O)[C@@H](c2ccc(CP(=O)(O)O)cc2)/C=C/C[C@@H](CC2=c3ccccc3=CCC2)CNC(=O)[C@H](CC(N)=O)NC1=O`: the IC50 was 8 nM in experiment [1] and 8000 nM in the experiment with MDA-MB-453. With `NC(=O)C[C@@H]1NC(=O)C2(CCCCC2)NC(=O)C[C@@H](c2ccc(CP(=O)(O)O)cc2)C/C=C/C[C@@H](Cc2cccc3ccccc23)CNC1=O`, the 50% inhibitory concentration (IC50) in experiment [1] was over 10000 nM; with MDA-MB-453, over 50000 nM. As to `NC(=O)C[C@H](NC(=O)C1(NC(=O)[C@H](Cc2ccc(CP(=O)(O)O)cc2)NC(=O)C(=O)O)CCCCC1)C(=O)NCCCC1=c2ccccc2=CCC1`, in experiment [2], the half-maximal inhibitory concentration (IC50) was determined as 5000 nM. In the case of `NC(=O)C[C@@H]1NC(=O)C2(CCCCC2)NC(=O)C[C@@H](c2ccc(CP(=O)(O)O)cc2)/C=C/C[C@@H](CC2=c3ccccc3=CCC2)CNC1=O`, the half-maximal inhibitory concentration (IC50) in experiment [1] is 20 nM. As for `NC(=O)C[C@@H]1NC(=O)C2(CCCCC2)NC(=O)[C@@H](CC(=O)O)[C@@H](c2ccc(CP(=O)(O)O)cc2)/C=C/C[C@@H](CC2=c3ccccc3=CCC2)CNC1=O`, the half-inhibitory concentration (IC50) amounted to 2 nM in experiment [1] and 800 nM with MDA-MB-453.
